According to ChEMBL document CHEMBL3407499, “Synthesis, QSAR and anticandidal evaluation of 1,2,3-triazoles derived from naturally bioactive scaffolds” (Eur J Med Chem, 2015):
Converted amounts (≈) assume the structure as drawn.

What was measured:
[1] = system: Candida albicans; test: microbe, parasite or virus in culture; assay type: functional, organism-based; settings: ATCC 90028, 24 h
[2] = system: Nakaseomyces glabratus; test: microbe, parasite or virus in culture; assay type: functional; settings: ATCC 90030, 48 h
[3] = system: Candida tropicalis; test: Fungicidal activity against Candida tropicalis ATCC 750 incubated at 37 degC for 48 hrs by broth dilution method; assay type: functional; settings: ATCC 750, 48 h
[4] = system: Candida albicans; test: microbe, parasite or virus in culture; assay type: functional; settings: ATCC 90028, 48 h
[5] = system: Candida tropicalis; test: Anticandidal activity against Candida tropicalis ATCC 750 incubated at 37 degC for 24 hrs by broth dilution method; assay type: functional, organism-based; settings: ATCC 750, 24 h
[6] = system: Nakaseomyces glabratus; test: microbe, parasite or virus in culture; assay type: functional, organism-based; settings: ATCC 90030, 24 h
[7] = system: Vero; test: Cytotoxicity against African green monkey Vero cells assessed as reduction in cell viability up to 10 ug/ml after 48 hrs by neutral red assay; assay type: cell-based; settings: chlorocebus sabaeus
[8] = Toxicity in human RBC assessed as induction of hemolysis at anticandidal IC50 level incubated for 1 hr by spectrophotometry; assay type: cell-based, Erythrocyte; settings: red blood cells (RBC), read-out: Activity
Method in brief: (§1)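 Human erythrocyte suspension in PBS, 100 µL added in triplicate to 100 µL compound dilution series in the same buffer, 1 h at 37 °C. Tubes centrifuged 10 min at 2000 rpm and 20 °C, and supernatant A450 measured. Percent hemolysis taken relative to buffer (0%) and 1% Triton X-100 (100%).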

[9] = Toxicity in human RBC assessed as induction of hemolysis at 500 ug/ml incubated for 1 hr by spectrophotometry; assay type: cell-based, Erythrocyte; settings: red blood cells (RBC), read-out: Activity
Method in brief: as §1

[10] = system: Candida tropicalis; test: Anticandidal activity against Candida tropicalis ATCC 750 incubated at 37 degC for 24 hrs in presence of 8-((1-Benzyl-1H-1,2,3-triazol-4-yl)methoxy)quinoline by broth micro dilution method; assay type: functional; settings: ATCC 750, 24 h
[11] = system: Nakaseomyces glabratus; test: Anticandidal activity against Candida glabrata ATCC 90030 incubated at 37 degC for 24 hrs in presence of 8-((1-Benzyl-1H-1,2,3-triazol-4-yl)methoxy)quinoline by broth micro dilution method; assay type: functional; settings: ATCC 90030, 24 h
[12] = system: Vero; test: Cytotoxicity against African green monkey Vero cells assessed as reduction in cell viability after 48 hrs by neutral red assay; assay type: cell-based; settings: chlorocebus sabaeus
Method in brief: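 Vero (monkey kidney fibroblast) cells seeded at 25,000 cells/well, grown 24 h, then exposed to a range of compound concentrations for 48 h. Viable cells quantified by Neutral Red uptake. IC50 read from dose-response curves. Doxorubicin served as positive cytotoxic control.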

[13] = system: Nakaseomyces glabratus; test: Anticandidal activity against Candida glabrata ATCC 90030 incubated at 37 degC for 24 hrs in presence of fluconazole by broth micro dilution method; assay type: functional; settings: ATCC 90030, 24 h
[14] = system: Candida tropicalis; test: Anticandidal activity against Candida tropicalis ATCC 750 incubated at 37 degC for 24 hrs in presence of fluconazole by broth micro dilution method; assay type: functional; settings: ATCC 750, 24 h
[15] = system: Candida tropicalis; test: Anticandidal activity against Candida tropicalis ATCC 750 assessed as fractional inhibitory concentration incubated at 37 degC for 24 hrs in presence of fluconazole by broth micro dilution method; assay type: functional
[16] = system: Nakaseomyces glabratus; test: Anticandidal activity against Candida glabrata ATCC 90030 assessed as fractional inhibitory concentration incubated at 37 degC for 24 hrs in presence of fluconazole by broth micro dilution method; assay type: functional
[17] = system: Candida albicans; test: Anticandidal activity against Candida albicans ATCC 90028 incubated at 37 degC for 24 hrs in presence of fluconazole by broth micro dilution method; assay type: functional; settings: ATCC 90028, 24 h
[18] = system: Candida albicans; test: Anticandidal activity against Candida albicans ATCC 90028 assessed as fractional inhibitory concentration incubated at 37 degC for 24 hrs in presence of fluconazole by broth micro dilution method; assay type: functional

Row | Compound | IC50 [1] [µg/mL] | MFC [2] [µg/mL] | MFC [3] [µg/mL] | MFC [4] [µg/mL] | IC50 [5] [µg/mL] | IC50 [6] [µg/mL] | Activity [7] | further results
1 | CC(C)c1ccc(OCc2cn(Cc3ccccc3)nn2)cc1 | 550 (≈ 1790 µM) | 1000 (≈ 3250 µM) | 1000 (≈ 3250 µM) | 1000 (≈ 3250 µM) | 493 (≈ 1600 µM) | 1060 (≈ 3460 µM) | Non-toxic | 
2 | C/C=C\c1ccc(O)c(OC)c1 [ISOEUGENOL] | 83 (≈ 505 µM) | 500 (≈ 3040 µM) | 1000 (≈ 6090 µM) | 1000 (≈ 6090 µM) | 128 (≈ 778 µM) | 71.6 (≈ 436 µM) |  | 
3 | COc1cc(C=O)ccc1O [VANILLIN] | 321 (≈ 2110 µM) | > 1000 | > 1000 | > 1000 | 123 (≈ 811 µM) | 483 (≈ 3170 µM) |  | hemolysis at 1 h [8]: < 5%; hemolysis at 1 h, 500 ug/ml [9]: 5.45%
4 | COc1ccccc1OCc1cn(Cc2ccccc2)nn1 | 515 (≈ 1740 µM) | > 1000 |  |  | 165 (≈ 559 µM) | 370 (≈ 1250 µM) | Non-toxic | 
5 | C=CCc1ccc(OCc2cn(Cc3ccccc3)nn2)c(OC)c1 | 1090 (≈ 3260 µM) | > 1000 |  | > 1000 | 734 (≈ 2190 µM) | 847 (≈ 2530 µM) | Non-toxic | 
6 | COc1ccccc1O [GUAIACOL] | 179 (≈ 1440 µM) | > 1000 | > 1000 | > 1000 | 201 (≈ 1620 µM) | 336 (≈ 2700 µM) |  | 
7 | OC(Cn1cncn1)(Cn1cncn1)c1ccc(F)cc1F [FLUCONAZOLE] | 15.6 (≈ 51 µM) |  |  |  | 8.55 (≈ 27.9 µM) | 7.81 (≈ 25.5 µM) |  | MIC [5]: 15.6 µg/mL (≈ 51 µM); hemolysis at 1 h, 500 ug/ml [9]: 68.6%; MIC [10]: 3.9 µg/mL; MIC [11]: 3.9 µg/mL; MIC [6]: 15.6 µg/mL (≈ 51 µM)
8 | COc1cc(C=O)ccc1OCc1cn(Cc2ccccc2)nn1 | 44.7 (≈ 138 µM) | 500 (≈ 1550 µM) | 500 (≈ 1550 µM) | > 500 | 92.7 (≈ 287 µM) | 216 (≈ 667 µM) | Non-toxic | hemolysis at 1 h [8]: < 5%; hemolysis at 1 h, 500 ug/ml [9]: 33.5%
9 | CC(C)c1ccc(O)cc1 | 182 (≈ 1330 µM) | > 1000 | > 1000 | 500 (≈ 3670 µM) | 69.5 (≈ 510 µM) | 153 (≈ 1130 µM) |  | 
10 | COc1cccc2c1C(=O)c1c(O)c3c(c(O)c1C2=O)C[C@@](O)(C(=O)CO)C[C@@H]3O[C@H]1C[C@H](N)[C@H](O)[C@H](C)O1 [DOXORUBICIN] |  |  |  |  |  |  |  | IC50 [12]: > 5 µg/mL
11 | c1ccc(Cn2cc(COc3cccc4cccnc34)nn2)cc1 | 0.044 (≈ 0.139 µM) | 125 (≈ 395 µM) | 62.5 (≈ 198 µM) | 62.5 (≈ 198 µM) | 3.6 (≈ 11.4 µM) | 12 (≈ 38 µM) | Non-toxic | MIC [13]: 7.81 µg/mL; MIC [14]: 7.81 µg/mL; MIC [1]: 15.6 µg/mL (≈ 49.4 µM); fractional inhibitory concentration index (FICI) [15]: 0.74; fractional inhibitory concentration index (FICI) [16]: 0.48; MIC [17]: 7.81 µg/mL; hemolysis at 1 h [8]: < 5%; MIC [5]: 15.6 µg/mL (≈ 49.4 µM); hemolysis at 1 h, 500 ug/ml [9]: 4.76%; MIC [6]: 31.2 µg/mL (≈ 98.8 µM); fractional inhibitory concentration index (FICI) [18]: 0.74
12 | COc1cc(/C=C/C(=O)O)ccc1OCc1cn(Cc2ccccc2)nn1 | 891 (≈ 2440 µM) | > 1000 | > 1000 | > 1000 | 105 (≈ 288 µM) | 416 (≈ 1140 µM) | Non-toxic | 
13 | C=CCc1ccc(O)c(OC)c1 [EUGENOL] | 237 (≈ 1440 µM) | > 1000 | > 1000 | > 1000 | 92.7 (≈ 564 µM) | 216 (≈ 1310 µM) |  | 
14 | CC(C)c1ccc(CO)cc1 | 81.5 (≈ 542 µM) | 500 (≈ 3330 µM) | 1000 (≈ 6660 µM) | 1000 (≈ 6660 µM) | 44.8 (≈ 298 µM) | 7.09 (≈ 47.2 µM) |  | 
15 | C/C=C/c1ccc(OCc2cn(Cc3ccccc3)nn2)c(OC)c1 | 481 (≈ 1430 µM) | > 1000 | > 1000 |  | 154 (≈ 459 µM) | 293 (≈ 873 µM) | Non-toxic | 
16 | COc1cc(/C=C/C(=O)O)ccc1O [FERULATE] | 210 (≈ 1080 µM) | > 1000 | > 1000 | > 1000 | 67.6 (≈ 348 µM) | 617 (≈ 3180 µM) |  | 
17 | CC(C)c1ccc(COCc2cn(Cc3ccccc3)nn2)cc1 | 324 (≈ 1010 µM) | > 1000 | > 1000 | > 1000 | 169 (≈ 527 µM) | 316 (≈ 984 µM) | Non-toxic | 
18 | Oc1cccc2cccnc12 [OXYQUINOLINE] | 18.5 (≈ 127 µM) | 500 (≈ 3440 µM) | 500 (≈ 3440 µM) | 500 (≈ 3440 µM) | 22.9 (≈ 158 µM) | 13.8 (≈ 95.1 µM) |  | hemolysis at 1 h [8]: < 5%; MIC [5]: 15.6 µg/mL (≈ 108 µM); hemolysis at 1 h, 500 ug/ml [9]: 15%
